# Measurements reported in ChEMBL document CHEMBL5724801, “EUbOPEN Chemogenomics Library - Multiplex” (2024).
# Where “and” joins values, the source holds several entries; their conditions need not be identical. Identical values can stand only once.
# Tested on: U2OS
# Test: Multiplex assay against U2OS
# Type: toxicity, cell-based
# Conditions: human
# How it was run: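 With compound added, live cells were imaged on a CQ1 microscope at 37°C and 5% CO2; staining with Hoechst33342, BioTracker Green Microtubule Cytoskeleton Dye, MitoTracker Red and Annexin V Alexa Fluor 680 had been done at seeding. The CellPathfinder machine-learning gating scheme split cells into Hoechst high-intensity objects or normal cells, normal cells into healthy, pyknosed or fragmented nuclei, and pyknosed cells into mitotic or apoptotic. The tubulin, mitochondrial-mass and membrane-permeability phenotypes are per cents of healthy-nucleus cells.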
# [1] = 12 h, 1 µM, compound concentration 1 uM
# [2] = 12 h, 10 µM, compound concentration 10 uM
# [3] = 24 h, 1 µM, compound concentration 1 uM
# [4] = 24 h, 10 µM, compound concentration 10 uM
# [5] = 48 h, 1 µM, compound concentration 1 uM
# [6] = 48 h, 10 µM, compound concentration 10 uM
structure (smiles),measurement,setting,value
Cc1onc(-c2ccccc2Cl)c1C(=O)N(C)c1ccc(Cl)cc1,Population Apoptotic (%),[1],82% and 78%
same,Population Fragmented Nuclei (%),[1],26% and 10%
same,Population Healthy Nuclei (%),[1],67% and 79%
same,Population Hoechst High Intensity Objects (%),[1],0% and 1%
same,Population Membrane Permeable-Phenotype (%),[1],3% and 4%
same,Population Mitochondria Different-Phenotype (%),[1],2% and 1%
same,Population Mitotic Cells (%),[1],17% and 21%
same,Population Normal (%),[1],99% and 98%
same,Population Pyknosed Nuclei (%),[1],6% and 10%
same,Population Tubulin-Different-Phenotype (%),[1],1% and 3%
same,Total Cell Count,[1],277 and 136
same,Population Apoptotic (%),[2],79% and 77%
same,Population Fragmented Nuclei (%),[2],28% and 24%
same,Population Healthy Nuclei (%),[2],58% and 56%
same,Population Hoechst High Intensity Objects (%),[2],4% and 0%
same,Population Membrane Permeable-Phenotype (%),[2],12% and 7%
same,Population Mitochondria Different-Phenotype (%),[2],5% and 6%
same,Population Mitotic Cells (%),[2],20% and 22%
same,Population Normal (%),[2],95% and 99%
same,Population Pyknosed Nuclei (%),[2],12% and 19%
same,Population Tubulin-Different-Phenotype (%),[2],5% and 4%
same,Total Cell Count,[2],244 and 113
same,Population Apoptotic (%),[3],100% and 83%
same,Population Fragmented Nuclei (%),[3],23% and 11%
same,Population Healthy Nuclei (%),[3],70% and 81%
same,Population Hoechst High Intensity Objects (%),[3],0% and 1%
same,Population Membrane Permeable-Phenotype (%),[3],2% and 4%
same,Population Mitochondria Different-Phenotype (%),[3],2% and 5%
same,Population Mitotic Cells (%),[3],0% and 16%
same,Population Normal (%),[3],99% and 98%
same,Population Pyknosed Nuclei (%),[3],5% and 7%
same,Population Tubulin-Different-Phenotype (%),[3],0% and 2%
same,Total Cell Count,[3],328 and 168
same,Population Apoptotic (%),[4],72% and 64%
same,Population Fragmented Nuclei (%),[4],26% and 20%
same,Population Healthy Nuclei (%),[4],62% and 66%
same,Population Hoechst High Intensity Objects (%),[4],3%
same,Population Membrane Permeable-Phenotype (%),[4],11% and 8%
same,Population Mitochondria Different-Phenotype (%),[4],6% and 7%
same,Population Mitotic Cells (%),[4],27% and 35%
same,Population Normal (%),[4],96%
same,Population Pyknosed Nuclei (%),[4],11% and 13%
same,Population Tubulin-Different-Phenotype (%),[4],4% and 7%
same,Total Cell Count,[4],299 and 129
same,Population Apoptotic (%),[5],87% and 89%
same,Population Fragmented Nuclei (%),[5],16% and 12%
same,Population Healthy Nuclei (%),[5],75%
same,Population Hoechst High Intensity Objects (%),[5],2% and 1%
same,Population Membrane Permeable-Phenotype (%),[5],4% and 1%
same,Population Mitochondria Different-Phenotype (%),[5],3% and 2%
same,Population Mitotic Cells (%),[5],12% and 10%
same,Population Normal (%),[5],97% and 98%
same,Population Pyknosed Nuclei (%),[5],7% and 11%
same,Population Tubulin-Different-Phenotype (%),[5],2% and 1%
same,Total Cell Count,[5],450 and 252
same,Population Apoptotic (%),[6],69% and 90%
same,Population Fragmented Nuclei (%),[6],22% and 23%
same,Population Healthy Nuclei (%),[6],67% and 65%
same,Population Hoechst High Intensity Objects (%),[6],3% and 2%
same,Population Membrane Permeable-Phenotype (%),[6],10% and 9%
same,Population Mitochondria Different-Phenotype (%),[6],5%
same,Population Mitotic Cells (%),[6],30% and 10%
same,Population Normal (%),[6],96% and 97%
same,Population Pyknosed Nuclei (%),[6],9% and 11%
same,Population Tubulin-Different-Phenotype (%),[6],4% and 3%
same,Total Cell Count,[6],413 and 182
CC(C)(O)C(=O)N1CCN(c2ccc(C(F)(F)F)c(C3=C(c4c[nH]c5ccccc45)C(=O)NC3=O)c2)CC1,Population Apoptotic (%),[1],88% and 92%
same,Population Fragmented Nuclei (%),[1],29% and 14%
same,Population Healthy Nuclei (%),[1],63% and 75%
same,Population Hoechst High Intensity Objects (%),[1],3% and 1%
same,Population Membrane Permeable-Phenotype (%),[1],5% and 4%
same,Population Mitochondria Different-Phenotype (%),[1],2% and 4%
same,Population Mitotic Cells (%),[1],11% and 7%
same,Population Normal (%),[1],96% and 98%
same,Population Pyknosed Nuclei (%),[1],7% and 9%
same,Population Tubulin-Different-Phenotype (%),[1],3%
same,Total Cell Count,[1],238 and 134
same,Population Apoptotic (%),[2],76% and 50%
same,Population Healthy Nuclei (%),[2],46% and 77%
same,Population Hoechst High Intensity Objects (%),[2],6% and 1%
same,Population Membrane Permeable-Phenotype (%),[2],39% and 14%
same,Population Mitochondria Different-Phenotype (%),[2],23% and 14%
same,Population Mitotic Cells (%),[2],24% and 50%
same,Population Normal (%),[2],93% and 98%
same,Population Pyknosed Nuclei (%),[2],16%
same,Population Tubulin-Different-Phenotype (%),[2],30% and 15%
same,Total Cell Count,[2],166 and 148
same,Population Apoptotic (%),[3],89% and 82%
same,Population Fragmented Nuclei (%),[3],27% and 22%
same,Population Healthy Nuclei (%),[3],61% and 67%
same,Population Hoechst High Intensity Objects (%),[3],3% and 0%
same,Population Membrane Permeable-Phenotype (%),[3],7% and 4%
same,Population Mitochondria Different-Phenotype (%),[3],3% and 2%
same,Population Mitotic Cells (%),[3],10% and 17%
same,Population Normal (%),[3],96% and 100%
same,Population Pyknosed Nuclei (%),[3],11% and 9%
same,Population Tubulin-Different-Phenotype (%),[3],5% and 2%
same,Total Cell Count,[3],263 and 172
same,Population Apoptotic (%),[4],87% and 70%
same,Population Fragmented Nuclei (%),[4],48% and 16%
same,Population Healthy Nuclei (%),[4],27% and 53%
same,Population Hoechst High Intensity Objects (%),[4],6% and 2%
same,Population Membrane Permeable-Phenotype (%),[4],11% and 15%
same,Population Mitochondria Different-Phenotype (%),[4],34% and 24%
same,Population Mitotic Cells (%),[4],12% and 29%
same,Population Normal (%),[4],93% and 97%
same,Population Pyknosed Nuclei (%),[4],24% and 29%
same,Population Tubulin-Different-Phenotype (%),[4],15% and 11%
same,Total Cell Count,[4],172 and 152
same,Population Apoptotic (%),[5],95% and 85%
same,Population Fragmented Nuclei (%),[5],21% and 17%
same,Population Healthy Nuclei (%),[5],65% and 73%
same,Population Hoechst High Intensity Objects (%),[5],3% and 1%
same,Population Membrane Permeable-Phenotype (%),[5],6% and 7%
same,Population Mitochondria Different-Phenotype (%),[5],4% and 3%
same,Population Mitotic Cells (%),[5],4% and 14%
same,Population Normal (%),[5],96% and 98%
same,Population Pyknosed Nuclei (%),[5],12% and 9%
same,Population Tubulin-Different-Phenotype (%),[5],5% and 2%
same,Total Cell Count,[5],377 and 233
same,Population Apoptotic (%),[6],95% and 96%
same,Population Fragmented Nuclei (%),[6],57% and 31%
same,Population Healthy Nuclei (%),[6],11% and 27%
same,Population Hoechst High Intensity Objects (%),[6],14% and 7%
same,Population Membrane Permeable-Phenotype (%),[6],27% and 17%
same,Population Mitochondria Different-Phenotype (%),[6],16% and 14%
same,Population Mitotic Cells (%),[6],4% and 3%
same,Population Normal (%),[6],85% and 92%
same,Population Pyknosed Nuclei (%),[6],30% and 41%
same,Population Tubulin-Different-Phenotype (%),[6],11% and 17%
same,Total Cell Count,[6],177 and 163
